Assay outcomes deposited in PubChem by several laboratories.
CSC inhib: blocks cancer stem cells | cancer stem cell-like cells viability, luminescence | inhibition, % at 7.5 µM | hit rate 1.1% among 300,000 | AID 2717; in the data active means inhibition above about 75%; inconclusive means no clear call, values can overlap the other calls; tested in HMLE shEcad cells
Mdm2-MdmX inh: human Mdm2/MdmX binding inhibition; O15151+Q00987; SaOS-2 split-luciferase Mdm2/MdmX complementation, luminescence; inhibition, % at 8 µM; hit rate 3% among 330,000;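 active means inhibition of at least 50% at 8 µM in the primary screen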
Target sequence (O15151 whole entry, looked up): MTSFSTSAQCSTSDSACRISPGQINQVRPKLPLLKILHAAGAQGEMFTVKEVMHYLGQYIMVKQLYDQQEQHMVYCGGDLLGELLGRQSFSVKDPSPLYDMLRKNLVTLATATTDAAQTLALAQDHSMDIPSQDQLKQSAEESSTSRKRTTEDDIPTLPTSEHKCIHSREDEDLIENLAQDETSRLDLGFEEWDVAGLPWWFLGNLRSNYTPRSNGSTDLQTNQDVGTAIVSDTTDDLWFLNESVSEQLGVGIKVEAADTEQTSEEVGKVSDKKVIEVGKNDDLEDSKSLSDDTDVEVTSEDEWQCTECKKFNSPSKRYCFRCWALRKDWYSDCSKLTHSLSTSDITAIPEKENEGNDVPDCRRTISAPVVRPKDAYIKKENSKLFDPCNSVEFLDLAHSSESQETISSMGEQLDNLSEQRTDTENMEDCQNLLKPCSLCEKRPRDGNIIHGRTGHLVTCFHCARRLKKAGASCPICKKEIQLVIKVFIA
Target sequence (Q00987 whole entry, looked up): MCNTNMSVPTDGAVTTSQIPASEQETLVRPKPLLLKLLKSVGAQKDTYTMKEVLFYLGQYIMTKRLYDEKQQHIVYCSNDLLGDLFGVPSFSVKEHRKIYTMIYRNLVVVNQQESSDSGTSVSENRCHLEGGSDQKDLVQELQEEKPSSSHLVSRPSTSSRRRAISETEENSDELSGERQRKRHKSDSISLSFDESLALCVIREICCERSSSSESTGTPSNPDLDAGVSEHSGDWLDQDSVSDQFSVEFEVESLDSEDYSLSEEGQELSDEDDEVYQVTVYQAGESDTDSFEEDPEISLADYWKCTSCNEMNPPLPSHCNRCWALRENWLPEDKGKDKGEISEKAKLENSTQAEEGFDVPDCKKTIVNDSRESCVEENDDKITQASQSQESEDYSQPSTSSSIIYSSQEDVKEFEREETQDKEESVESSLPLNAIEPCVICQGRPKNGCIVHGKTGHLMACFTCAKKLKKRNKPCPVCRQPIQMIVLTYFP
aSyn UTR inh: 5' untranslated region of α-synuclein, MLPCN primary screen | alpha-synuclein 5'UTR reporter, inhibitor activity | inhibition, % (tested at 7.5 µM) | hit rate 0.82% among 300,000; in the data active means inhibition above about 60%; inconclusive means no clear call, values can overlap the other calls;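 further: H4 neuroglioblastoma cells stably carrying SNCA 5'UTR luciferase fusion; 0% = DMSO wells and 100% = positive control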
T cruzi repl: blocks replication of Trypanosoma cruzi | T. cruzi beta-gal in NIH3T3, luminescence, 90 h | inhibition, % (test concentration not listed) | hit rate 1.4% among 300,000;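 active means mean inhibition across valid replicates above about 55%, limit read from the data; inconclusive means mean below that limit but half or more replicates reach it; inactive means mean below it, under half of replicates reach it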;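 further: signal also drops with host cell toxicity which is not excluded here; 0% = plate median of DMSO wells and 100% = zero luminescence signal; higher percent means less beta-gal luminescence so fewer parasites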
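Incubation – ≥90 h infection period, 3 h prior cell attachment · System – NIH/3T3 fibroblasts plus reporter T. cruzi · Doses – compound pinned at 50 nL/well, DMSO · Read-out basis – percent inhibition of parasite-derived β-gal signal · Signal – luminescent β-galactosidase signal after 60 min lysis · Also added – 5000 T. cruzi trypomastigotes/well · Medium – Low-serum DMEM with 2% FBS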
SKKanGAS inh: SKKanGAS growth inhibition | S. pyogenes SKKanGAS, kanamycin growth, BacTiter-Glo, 6 h | inhibition, % at 7.5 µM | hit rate 1.3% among 300,000 | AID 1662;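 active means mean replicate score, as percent of positive control median, at least 50; inconclusive means mean below 50 but one replicate at or above 50; inactive means mean and every replicate below 50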;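 further: strain carries kanamycin resistance gene driven by streptokinase promoter and grows in 40 µg/ml kanamycin; loss of luminescence reflects streptokinase promoter inhibition or plain growth inhibition; 0% = median of DMSO wells and 100% = positive control at its reference dose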
Mdm2 MdmX conf: confirmation of human Mdm2/MdmX interaction inhibitors; inhibition, % at 8 µM; shares compounds with Mdm2-MdmX inh; hit rate 55% among 10,000; AID 489028; Mdm2-MdmX binding, luminescent assay; in the data active means inhibition above about 40%
Full FLuc ctr: inhibits full-length luciferase, flagging false Mdm2/MdmX hits; shares compounds with Mdm2-MdmX inh; SaOS-2 full-length luciferase counterscreen, luminescence; inhibition, % at 8 µM; hit rate 77% among 6,200;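 active means mean inhibition at 8 µM reaching about 37%, which flags the compound as non-specific, limit read from the data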;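 further: p53-null SaOS-2 cells with luciferase driven by a doxycycline-inducible promoter; compound on cells about two nights before reading with doxycycline added after day one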
An asterisk follows results filed as active; ? = inconclusive; / = no result given; + = active, no number. Hits are enriched below; roughly 5.4% of the tested compounds scored in any of these assays.

SMILES	CSC inhib	Mdm2-MdmX inh	aSyn UTR inh	T cruzi repl	SKKanGAS inh	Mdm2 MdmX conf	Full FLuc ctr
COc1ccccc1C1c2[nH]c3ccccc3c2C[C@H]2C(=O)N(C3CCN(Cc4ccccc4)CC3)CC(=O)N12 (stereo partly specified)	-2.7	54.3*	22.7	37.9	-2.5	38.4	89.8*
CC1(C)COC(c2cc([N+](=O)[O-])ccc2Cl)=N1	-6.5	-9.2	-1.6	5.2	0.9	/	/
Oc1c(Br)cc(/C=N/n2c(-c3ccccc3)n[nH]c2=S)c(O)c1Br	2.4	/	8.4	0.3	13.4	/	/
COCCNC(=O)Cc1c(C)c2c(cc(C)c3c(C(C)(C)C)coc32)oc1=O	69.1	66.8*	-115.5	13.4	4.5	44.5*	64.1*
NC(=O)C1CCN(C(=O)c2ccc(NS(=O)(=O)c3ccc(Br)s3)cc2)CC1	/	2.7	/	/	/	/	/
COc1ccc(NC(=O)C(=O)NCC2CCCN2S(=O)(=O)c2ccc(C)cc2)cc1 (stereo unspecified)	59.8	66.3*	90.6*	33.2	-2.7	78.5*	104.3*
Cc1ccc(-c2cc(C(F)F)n3ncc(C(=O)Nc4ccc(S(=O)(=O)Nc5ccccc5C)cc4)c3n2)cc1	11.2	53.9*	2.1	32.1	12.9	22.8	/
O=C(COC(=O)/C=C/C(=O)OCC(=O)NC12CC3CC(CC(C3)C1)C2)NC12CC3CC(CC(C3)C1)C2	15.0	93.5*	4.2	-10.2	-18.4	39.8	68.4*
CC(C)CC1NC(=O)c2ccccc2-n2c1nc1ccc(Cl)cc1c2=O (stereo unspecified)	/	12.3	/	/	/	/	/
O=C(Nc1cccc(Cl)c1)Nc1cccc(Cl)c1	-11.2	6.1	-136.9	34.0	16.6	/	/
CCSc1ncc(/C=N/Nc2ccc([N+](=O)[O-])cc2)n1C	10.0	69.2*	-193.9	3.6	2.7	-86.6	/
O=C(CSc1nc(-c2cccs2)nc2ccccc12)NC1CCS(=O)(=O)C1 (stereo unspecified)	0.4	61.2*	/	/	/	0.9	/
Cc1ccc(CN2CCCN(Cc3cc(C)ccc3C)S2(=O)=O)cc1	/	3.8	4.7	0.6	45.4	/	/
CCCN(CC(=O)Nc1ccc(C(N)=O)cc1)CC(=O)Nc1ccc(F)c(F)c1F	-4.3	7.7	6.0	-5.4	5.3	/	/
CC(=O)N1CCN(C(=O)COC(=O)CNC(=O)c2ccc(C)cc2)CC1	/	21.7	/	/	/	/	/
CCN1CCCC1CNC(=O)c1ccc2c(c1)NC(=O)/C(=C\c1ccc(C)cc1)S2 (stereo unspecified)	33.8	97.2*	74.1*	17.9	9.2	33.6	68.8*
C=CCNc1oc(-c2ccc(Cl)cc2)nc1C#N	/	50.1*	/	/	/	5.5	/
CCN(CCCNC(=O)COc1cc(=O)n(CC)c2ccccc12)c1ccccc1	-11.3	60.7*	4.8	46.7	0.4	27.9	/
CC(C)[C@H](NS(=O)(=O)c1ccccc1)C(=O)Nc1nccs1	-9.6	-4.2	/	/	/	/	/
COc1ccc(NC(=O)C(=O)NCC2CCCN2S(=O)(=O)c2cc(C)ccc2C)cc1 (stereo unspecified)	50.8	59.9*	13.2	4.2	1.7	74.2*	47.6*
CN1CCN(C(CNS(=O)(=O)c2ccc([N+](=O)[O-])cc2)c2ccc(F)cc2)CC1 (stereo unspecified)	/	3.6	-2.4	53.2	23.9	/	/
Nc1nn(-c2ccccc2)c(N)c1N=Nc1ccc2c(c1)OCO2	53.7	-124.4	-42.2	21.3	-11.7	/	/
O=C(Nc1cnn(C23CC4CC(CC(C4)C2)C3)c1)c1cnn2c(C(F)(F)F)cc(-c3ccco3)nc12	43.0	58.1*	22.6	-6.4	10.5	16.6	/
COc1ccc(C(=O)/C=C2\Sc3ccccc3N2C)cc1	2.0	-178.7	-179.5	16.6	-8.4	/	/
O=C(N/N=C/c1ccccc1O)C1CC(=O)N(c2ccc(F)cc2)C1 (stereo unspecified)	49.5	51.8*	21.9	15.6	-7.9	38.1	43.7*
SMILES	CSC inhib	Mdm2-MdmX inh	aSyn UTR inh	T cruzi repl	SKKanGAS inh	Mdm2 MdmX conf	Full FLuc ctr
CCc1ccc([C@@H]2CC=C(C(=O)O)[C@H](c3cccc(Cl)c3)N2S(=O)(=O)c2ccc(C)cc2)cc1	-3.0	7.8	/	/	/	/	/
O=C(Nc1nc2ccc(S(=O)(=O)N3CCOCC3)cc2s1)c1cccs1	-11.1	-6.1	-15.2	3.4	7.4	/	/
COc1cccc(OCC(=O)N(C)Cc2nc(-c3cccc(C)c3)no2)c1	-0.4	-4.4	11.3	2.3	-7.6	/	/
OC(c1cc(C(F)(F)F)nc2c(Cl)cc(Cl)cc12)C1CCCCN1 (stereo unspecified)	41.1	68.2*	7.0	38.3	-6.7	42.0*	48.3*
Cn1c(Cl)c(/C=N/OC(=O)c2ccccc2Cl)c2ccccc21	0.8	4.6	-21.4	-5.0	-9.7	/	/
O=C(NNC(=O)c1ccccc1OCc1ccc(F)cc1)c1ccccc1O	5.8	69.0*	67.5*	32.7	92.9*	73.1*	31.1
N=c1n(CC(=O)c2ccc([N+](=O)[O-])cc2)c2ccccc2n1Cc1ccccc1	-5.3	48.1	28.0	25.6	5.3	/	/
COc1ccccc1NCC(=O)N/N=C/c1c(O)ccc2ccccc12	6.0	86.7*	37.2	-5.2	42.2	77.5*	24.6
N#C/C(=N\Nc1ccc(Cl)c(Cl)c1)C(=O)C1CC1	70.2	58.4*	-97.3	-12.6	24.8	72.4*	46.8*
CCOC(=O)CSc1cc(CSc2ccccc2)nc(-c2ccccc2)n1	-0.8	18.7	33.2	13.6	13.9	/	/
CCOC(=O)Nc1nc(-c2ccccc2)c(C(=O)c2ccccc2)s1	62.0	60.8*	116.7*	7.1	18.2	51.1*	90.7*
COc1cccc(O)c1CN1CCCC(C(=O)c2cccc(C(F)(F)F)c2)C1 (stereo unspecified)	6.4	19.4	5.7	27.1	6.0	/	/
COCC(=O)Nc1ccc2c(c1)OCC(=O)N2Cc1ccccc1F	-10.7	-0.8	11.5	-1.6	-0.3	/	/
Cc1cccnc1Nc1nc(-c2ccccn2)cs1	100.6*	74.3*	50.9	39.8	106.0*	35.6	/
CCNC(=S)NNC(=O)c1cc(-c2ccc(OCC)cc2)nc2ccccc12	19.6	-93.8	55.5	2.1	43.3	/	/
CSc1ccc(C2C(C#N)=C(N)Oc3cc4c(cc32)OCO4)cc1 (stereo unspecified)	49.5	69.5*	14.7	-15.1	-2.2	59.5*	60.3*
CCCN1CCN(C(=S)Nc2ccc3nc(N4CCN(CC)CC4)cc(C)c3c2)CC1	30.2	50.4*	-43.1	42.3	-0.1	43.1*	46.2*
COc1ccc2c(CC(=O)Nc3ncc(C)s3)coc2c1	52.0	66.4*	-133.2	-15.6	3.5	65.7*	+
O=C(Nc1nc(-c2ccc(Cl)cc2Cl)cs1)c1ccc(OCC2CCCO2)cc1 (stereo unspecified)	50.5	27.0	-3.6	32.4	7.5	/	/
COc1ccc(NC(=O)c2cc3nc(-c4ccccc4)cc(-c4ccccc4)n3n2)c(OC)c1	/	63.7*	22.7	-12.0	13.4	5.0	/
